pEC50, pIC50: −log10 of the molar value. Activity calls are given as the source filed them. No cut-off for these calls is given here.
Assays:
[1] = system: Trypanosoma brucei brucei; assay: Antitrypanosomal activity against bloodstream forms of Trypanosoma brucei brucei 427 stably transfected with pHD449 plasmid assessed as parasite viability at 5 uM after 24 hrs by propidium iodide staining based flow cytometry; type: functional
Trypanosoma brucei = assay: Inhibition of Trypanosoma brucei recombinant His-tagged TryS expressed in Escherichia coli BL21 (DE3) assessed as residual enzyme activity by measuring inorganic phosphate release at 30 uM after 15 mins by malachite green dye based end-point assay
How it was run: (§1)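 His-tagged TryS expressed in E. coli BL21(DE3), Ni-NTA then gel filtration/ion exchange purified. Reaction buffer: 100 mM HEPES pH 7.4, 5 mM DTT, 10 mM MgSO4, 0.5 mM EDTA, 9 mM NaCl, 10% DMSO; 150 µM ATP, 2 mM spermidine; glutathione 0.05 (Tb), 0.57 (Tc), 0.25 mM (Li). Stopped at 15 min, malachite green phosphate read at 650 nm, blank-corrected versus DMSO; screen at 30 µM, IC50 if >50% inhibition.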

[2] = Inhibition of Leishmania infantum recombinant His-tagged TryS expressed in Escherichia coli BL21 (DE3) assessed as inorganic phosphate release after 15 mins by malachite green dye based end-point assay; how it was run: as §1
[3] = Inhibition of Trypanosoma cruzi recombinant His-tagged TryS expressed in Escherichia coli BL21 (DE3) assessed as inorganic phosphate release after 15 mins by malachite green dye based end-point assay; how it was run: as §1
Trypanosoma cruzi = assay: Inhibition of Trypanosoma cruzi recombinant His-tagged TryS expressed in Escherichia coli BL21 (DE3) assessed as residual enzyme activity by measuring inorganic phosphate release at 30 uM after 15 mins by malachite green dye based end-point assay; how it was run: as §1
Leishmania infantum = assay: Inhibition of Leishmania infantum recombinant His-tagged TryS expressed in Escherichia coli BL21 (DE3) assessed as residual enzyme activity by measuring inorganic phosphate release at 30 uM after 15 mins by malachite green dye based end-point assay; how it was run: as §1
[4] = system: Trypanosoma brucei brucei; assay: Antitrypanosomal activity against bloodstream forms of Trypanosoma brucei brucei 427 stably transfected with pHD449 plasmid assessed as reduction in parasite viability after 24 hrs by propidium iodide staining based flow cytometry; type: functional, organism-based; details: Trypanosoma brucei, 427, 24 h
[5] = Selectivity index, ratio of EC50 for mouse J774 cells to EC50 for bloodstream forms of Trypanosoma brucei brucei 427 stably transfected with pHD449 plasmid; type: toxicity, cell-based; details: read-out: Ratio EC50
[6] = Aqueous solubility of compound in phosphate buffer at 0.25 mg at pH 7.4 after 48 hrs by HPLC based shake flask method; type: physicochemical
[7] = target: Glycogen synthase kinase-3 (Sus scrofa) (UniProt B2LUN4+I6LNT8); assay: Inhibition of porcine brain GSK-3alpha/beta at 10 uM using GS-1 as substrate after 30 mins by scintillation counting method
How it was run: (§2)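 Radiometric kinase assay with 15 µM ATP, 30 min at 30 °C in buffer A (10 mM MgCl2, 1 mM EGTA, 1 mM DTT, 25 mM Tris-HCl pH 7.5, 50 µg/mL heparin); BSA 0.15 mg/mL added except for CDK2. Substrates: histone H1 (CDK1, CDK2, CDK5), CDK7/9-Tide (CDK9), RS peptide (DYRK1A, CLK1), GS-1 (GSK-3). Stopped onto P81 paper, acid-washed, scintillation counted; activity as % of DMSO control.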

Sus scrofa = species: Sus scrofa; assay: Inhibition of porcine brain CK1delta/epsilon at 10 uM using CKS peptide as substrate after 30 mins by scintillation counting method
How it was run: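 Native porcine brain CK1δ/ε purified on axin 2-sepharose, assayed with 0.67 µg CKS peptide and 15 µM ATP, 30 min at 30 °C; phosphate incorporation captured on P81 paper, counted by scintillation, expressed as % of activity without inhibitor.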

[8] = target: Dual specificity protein kinase CLK1 (Mus musculus) (UniProt P22518); assay: Inhibition of GST-tagged mouse recombinant CLK1 expressed in Escherichia coli at 10 uM after 30 mins by scintillation counting method; how it was run: as §2
Sequence of Dual specificity protein kinase CLK1 (Mus musculus) (P22518 whole entry, looked up): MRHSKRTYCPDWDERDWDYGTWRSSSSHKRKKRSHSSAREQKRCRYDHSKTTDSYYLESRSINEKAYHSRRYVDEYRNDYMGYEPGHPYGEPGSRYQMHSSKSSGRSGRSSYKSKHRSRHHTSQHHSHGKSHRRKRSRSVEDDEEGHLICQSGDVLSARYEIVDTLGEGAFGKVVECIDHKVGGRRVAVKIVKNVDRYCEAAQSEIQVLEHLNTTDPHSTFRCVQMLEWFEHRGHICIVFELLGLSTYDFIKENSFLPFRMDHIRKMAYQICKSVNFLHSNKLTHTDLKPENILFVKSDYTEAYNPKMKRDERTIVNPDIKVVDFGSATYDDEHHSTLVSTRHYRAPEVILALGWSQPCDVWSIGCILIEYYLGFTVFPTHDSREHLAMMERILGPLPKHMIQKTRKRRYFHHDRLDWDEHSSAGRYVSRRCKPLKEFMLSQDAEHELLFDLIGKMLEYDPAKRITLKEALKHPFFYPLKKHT

[9] = target: Dual specificity tyrosine-phosphorylation-regulated kinase 1A (Homo sapiens) (UniProt Q13627); assay: Inhibition of GST-tagged human recombinant DYRK1A expressed in Escherichia coli at 10 uM after 30 mins by scintillation counting method; how it was run: as §2
[10] = target: Cyclin-dependent kinase 5/CDK5 activator 1 (Homo sapiens) (UniProt Q00535+Q15078); assay: Inhibition of human recombinant CDK5/p25 expressed in Escherichia coli at 10 uM using histone H1 as substrate after 30 mins by scintillation counting method; how it was run: as §2
Sequence of Cyclin-dependent kinase 5/CDK5 activator 1 (Homo sapiens) (Q00535 whole entry): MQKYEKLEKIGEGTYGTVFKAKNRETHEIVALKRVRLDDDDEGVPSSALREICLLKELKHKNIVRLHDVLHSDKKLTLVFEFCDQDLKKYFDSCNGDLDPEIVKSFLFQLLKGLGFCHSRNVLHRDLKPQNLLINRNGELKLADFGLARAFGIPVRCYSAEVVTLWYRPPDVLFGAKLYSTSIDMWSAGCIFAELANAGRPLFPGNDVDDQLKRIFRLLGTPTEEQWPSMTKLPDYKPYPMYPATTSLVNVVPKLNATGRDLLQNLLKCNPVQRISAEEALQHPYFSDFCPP
Sequence of Cyclin-dependent kinase 5/CDK5 activator 1 (Homo sapiens) (Q15078 99-307 partner limits assumed): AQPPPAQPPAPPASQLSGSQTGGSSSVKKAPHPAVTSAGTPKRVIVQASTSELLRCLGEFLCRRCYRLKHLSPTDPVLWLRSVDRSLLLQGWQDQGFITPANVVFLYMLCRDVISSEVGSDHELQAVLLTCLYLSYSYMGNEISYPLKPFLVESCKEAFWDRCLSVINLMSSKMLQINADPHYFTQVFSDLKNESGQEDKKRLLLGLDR

[11] = target: CDK2/Cyclin A2 (Homo sapiens) (UniProt P24941+P20248); assay: Inhibition of human recombinant CDK2/cyclin A at 10 uM using histone H1 as substrate after 30 mins by scintillation counting method; type: protein-complex assay; how it was run: as §2
Asteroidea = assay: Inhibition of M phase starfish oocytes CDK1/cyclin B at 10 uM using histone H1 as substrate after 30 mins by scintillation counting method; how it was run: as §2
[12] = target: CDK9/cyclin T1 (Homo sapiens) (UniProt O60563+P50750); assay: Inhibition of human recombinant CDK9/cyclinT expressed in insect cells at 10 uM using CDK7/9-Tide as substrate after 30 mins by scintillation counting method; how it was run: as §2

Structure (SMILES) | Activity [1] [%] | Activity (Trypanosoma brucei) [%] | pIC50 [2] | pIC50 [3] | Activity (Trypanosoma cruzi) [%] | Activity (Leishmania infantum) [%] | pEC50 [4] | selectivity ratio [5] | further results
O=C(CN1C(=O)Cc2c([nH]c3ccc(Br)cc23)-c2ccc(Cl)cc21)NCc1ccccc1Cl | 53.2 | 55.3 | 4.64 | 4.96 |  |  |  |  | 
O=C(CN1C(=O)Cc2c([nH]c3ccc(Br)cc23)-c2ccc(Cl)cc21)NCc1ccccn1 | 33.8 | 75.8 |  |  | 54.8 | 95.5 |  |  | 
O=C(CN1C(=O)Cc2c([nH]c3ccc(Br)cc23)-c2ccc(Cl)cc21)NCc1ccc(Cl)c(Cl)c1 |  | 42 | 4.72 | 5.05 |  |  | 6.08 | 12 | 
O=C(CN1C(=O)Cc2c([nH]c3ccc(Br)cc23)-c2ccc(Cl)cc21)NCc1ccncc1 | 49.1 | 65.2 | 5.92 |  | 58.1 |  |  |  | 
Cc1ccc(CNC(=O)CN2C(=O)Cc3c([nH]c4ccc(Br)cc34)-c3ccc(Cl)cc32)cc1 |  | 53.7 |  | 5.05 |  | 48.6 | 6.52 | > 167 | solubility thermodynamic at 48 h [6]: < 0.48 µM
O=C(CN1C(=O)Cc2c([nH]c3ccc(Br)cc23)-c2ccc(Cl)cc21)NCc1ccc(O)cc1 |  | 58 | 5.00 | 5.05 |  |  | 6.08 | 238 | solubility thermodynamic at 48 h [6]: < 4.8 µM
O=C(CN1C(=O)Cc2c([nH]c3ccc(Br)cc23)-c2ccc(Cl)cc21)NCc1ccc(C(F)(F)F)cc1 |  | 63.5 |  | 5.05 |  | 55.4 | 5.74 | > 18 | 
O=C(CN1C(=O)Cc2c([nH]c3ccc(Br)cc23)-c2ccc(Cl)cc21)NCc1ccccc1 |  | 45.2 |  |  | 72.8 | 50 | 7.40 | 1410 | inhibition [7]: inactive; inhibition (Sus scrofa): inactive; inhibition [8]: inactive; inhibition [9]: inactive; inhibition [10]: inactive; inhibition [11]: inactive; inhibition (Asteroidea): inactive; inhibition [12]: inactive; solubility thermodynamic at 48 h [6]: < 0.49 µM
COc1ccc(CNC(=O)CN2C(=O)Cc3c([nH]c4ccc(Br)cc34)-c3ccc(Cl)cc32)cc1 |  | 53.5 | 4.62 | 4.96 |  |  | 6.00 | 22 | 
O=C(CN1C(=O)Cc2c([nH]c3ccc(Br)cc23)-c2ccc(Cl)cc21)NCc1cccnc1 | 59.4 | 64.8 | 4.96 | 5.05 |  |  |  |  | 
CNCCNC(=O)CN1C(=O)Cc2c([nH]c3ccc(C(F)(F)F)cc23)-c2ccccc21 |  | 70 | 6.46 |  | 44.5 |  | 5.08 | 1 | 
O=C(CN1C(=O)Cc2c([nH]c3ccc(Br)cc23)-c2ccc(Cl)cc21)NCc1cccc(Cl)c1 |  | 55.9 | 4.77 | 4.96 |  |  | 5.96 | 91 | 
O=C(CN1C(=O)Cc2c([nH]c3ccc(Br)cc23)-c2ccc(Cl)cc21)NCc1ccc(Cl)cc1 |  | 50.1 |  | 4.96 |  | 109 | 6.10 | > 62 | 

From ChEMBL document CHEMBL3817827, “5-Substituted 3-chlorokenpaullone derivatives are potent inhibitors of Trypanosoma brucei bloodstream forms” (Bioorg Med Chem, 2016)
